Test results: ChEMBL document CHEMBL1143202
Calls of active or inactive are those of the source. The calls are words filed in the database; no cut-off is given here.

Legend:
Rattus norvegicus [1] = species: Rattus norvegicus; assay: Effect on oxygen consumption rate in Wistar Albino rat liver mitochondria assessed as inhibition in state 3 respiration at 75 uM in presence of succinate relative to control; assay type: functional; parameters: scale not given: the % may be the effect or the level left
Summary of the method: (§1)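 Isolated rat liver mitochondria respiring on glutamate or succinate as substrate; oxygen consumption recorded. State 3 is the rate after ADP addition and state 4 the rate after ADP is exhausted. The respiratory control coefficient (RCC) and ADP/O ratio were determined in the same runs. Flavone tested across 25–200 μM.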

Rattus norvegicus [2] = species: Rattus norvegicus; assay: Effect on oxygen consumption rate in Wistar Albino rat liver mitochondria assessed as inhibition in state 4 respiration at 100 uM in presence of succinate relative to control; assay type: functional; parameters: scale not given: the % may be the effect or the level left; summary of the method: as §1
Rattus norvegicus [3] = species: Rattus norvegicus; assay: Inhibition of NADH-cytochrome c reductase in Wistar Albino rat liver mitochondria at 25 uM relative to control; parameters: scale not given: the % may be the effect or the level left
Rattus norvegicus [4] = species: Rattus norvegicus; assay: Effect on ADP/O ratio in Wistar Albino rat liver mitochondria at 75 uM in presence of succinate relative to control; assay type: functional; summary of the method: as §1
Liver = assay: Reduction of cytochrome c in rat liver mitochondria in presence of SOD and catalase at 200 uM; assay type: functional
Rattus norvegicus [5] = species: Rattus norvegicus; assay: Inhibition of ATPase in Wistar Albino rat livers disrupted mitochondria at 100 uM relative to control; parameters: scale not given: the % may be the effect or the level left
Rattus norvegicus [6] = species: Rattus norvegicus; assay: Effect on oxygen consumption rate in Wistar Albino rat liver mitochondria assessed as inhibition in state 3 respiration at 50 uM in presence of sodium glutamate relative to control; assay type: functional; parameters: scale not given: the % may be the effect or the level left; summary of the method: as §1
Rattus norvegicus [7] = species: Rattus norvegicus; assay: Inhibition of succinate oxidase in Wistar Albino rat liver mitochondria at 75 uM relative to control; parameters: scale not given: the % may be the effect or the level left
Rattus norvegicus [8] = species: Rattus norvegicus; assay: Effect on ADP/O ratio in Wistar Albino rat liver mitochondria at 25 uM in presence of succinate relative to control; assay type: functional; summary of the method: as §1
Rattus norvegicus [9] = species: Rattus norvegicus; assay: Inhibition of ATPase in Wistar Albino rat livers intact mitochondria at 75 uM in presence of FCCP relative to control; parameters: scale not given: the % may be the effect or the level left
Rattus norvegicus [10] = species: Rattus norvegicus; assay: Inhibition of ATPase in Wistar Albino rat livers intact mitochondria at 100 uM in presence of FCCP relative to control; parameters: scale not given: the % may be the effect or the level left
Rattus norvegicus [11] = species: Rattus norvegicus; assay: Inhibition of NADH-cytochrome c reductase in Wistar Albino rat liver mitochondria at 75 uM relative to control; parameters: scale not given: the % may be the effect or the level left
Rattus norvegicus [12] = species: Rattus norvegicus; assay: Inhibition of ATPase in Wistar Albino rat livers intact mitochondria at 50 uM relative to control; parameters: scale not given: the % may be the effect or the level left
Rattus norvegicus [13] = species: Rattus norvegicus; assay: Inhibition of ATPase in Wistar Albino rat livers intact mitochondria at 75 uM relative to control; parameters: scale not given: the % may be the effect or the level left
Rattus norvegicus [14] = species: Rattus norvegicus; assay: Inhibition of NADH-cytochrome c reductase in Wistar Albino rat liver mitochondria at 50 uM relative to control; parameters: scale not given: the % may be the effect or the level left
Rattus norvegicus [15] = species: Rattus norvegicus; assay: Inhibition of ATPase in Wistar Albino rat livers disrupted mitochondria at 25 uM relative to control; parameters: scale not given: the % may be the effect or the level left
Rattus norvegicus [16] = species: Rattus norvegicus; assay: Inhibition of succinate dehydrogenase in Wistar Albino rat liver mitochondria at 75 uM relative to control; parameters: scale not given: the % may be the effect or the level left
Rattus norvegicus [17] = species: Rattus norvegicus; assay: Effect on oxygen consumption rate in Wistar Albino rat liver mitochondria assessed as inhibition in state 3 respiration at 25 uM in presence of succinate relative to control; assay type: functional; parameters: scale not given: the % may be the effect or the level left; summary of the method: as §1
Rattus norvegicus [18] = species: Rattus norvegicus; assay: Effect on oxygen consumption rate in Wistar Albino rat liver mitochondria assessed as inhibition in state 3 respiration at 25 uM in presence of sodium glutamate relative to control; assay type: functional; parameters: scale not given: the % may be the effect or the level left; summary of the method: as §1
Rattus norvegicus [19] = species: Rattus norvegicus; assay: Inhibition of ATPase in Wistar Albino rat livers intact mitochondria at 25 uM relative to control; parameters: scale not given: the % may be the effect or the level left
Rattus norvegicus [20] = species: Rattus norvegicus; assay: Effect on oxygen consumption rate in Wistar Albino rat liver mitochondria assessed as inhibition in state 3 respiration at 100 uM in presence of succinate relative to control; assay type: functional; parameters: scale not given: the % may be the effect or the level left; summary of the method: as §1
Rattus norvegicus [21] = species: Rattus norvegicus; assay: Inhibition of succinate dehydrogenase in Wistar Albino rat liver mitochondria at 200 uM relative to control; parameters: scale not given: the % may be the effect or the level left
Rattus norvegicus [22] = species: Rattus norvegicus; assay: Inhibition of ATPase in Wistar Albino rat livers disrupted mitochondria at 50 uM relative to control; parameters: scale not given: the % may be the effect or the level left
Rattus norvegicus [23] = species: Rattus norvegicus; assay: Effect on oxygen consumption rate in Wistar Albino rat liver mitochondria assessed as inhibition in state 4 respiration at 25 uM in presence of sodium glutamate relative to control; assay type: functional; parameters: scale not given: the % may be the effect or the level left; summary of the method: as §1
Rattus norvegicus [24] = species: Rattus norvegicus; assay: Inhibition of cytochrome c oxidase in Wistar Albino rat liver mitochondria at 75 uM relative to control; parameters: scale not given: the % may be the effect or the level left
Rattus norvegicus [25] = species: Rattus norvegicus; assay: Effect on respiratory control coefficient in Wistar Albino rat liver mitochondria at 50 uM in presence of succinate relative to control; assay type: functional; summary of the method: as §1
Rattus norvegicus [26] = species: Rattus norvegicus; assay: Effect on oxygen consumption rate in Wistar Albino rat liver mitochondria assessed as inhibition in state 3 respiration at 75 uM in presence of sodium glutamate relative to control; assay type: functional; parameters: scale not given: the % may be the effect or the level left; summary of the method: as §1
Rattus norvegicus [27] = species: Rattus norvegicus; assay: Inhibition of ATPase in Wistar Albino rat livers disrupted mitochondria at 75 uM relative to control; parameters: scale not given: the % may be the effect or the level left
Rattus norvegicus [28] = species: Rattus norvegicus; assay: Effect on respiratory control coefficient in Wistar Albino rat liver mitochondria at 100 uM in presence of succinate relative to control; assay type: functional; summary of the method: as §1
Rattus norvegicus [29] = species: Rattus norvegicus; assay: Inhibition of succinate oxidase in Wistar Albino rat liver mitochondria at 50 uM relative to control; parameters: scale not given: the % may be the effect or the level left
Rattus norvegicus [30] = species: Rattus norvegicus; assay: Effect on oxygen consumption rate in Wistar Albino rat liver mitochondria assessed as inhibition in state 3 respiration at 200 uM in presence of sodium glutamate relative to control; assay type: functional; parameters: scale not given: the % may be the effect or the level left; summary of the method: as §1
Rattus norvegicus [31] = species: Rattus norvegicus; assay: Effect on respiratory control coefficient in Wistar Albino rat liver mitochondria at 100 uM in presence of sodium glutamate relative to control; assay type: functional; summary of the method: as §1
Rattus norvegicus [32] = species: Rattus norvegicus; assay: Effect on oxygen consumption rate in Wistar Albino rat liver mitochondria assessed as inhibition in state 4 respiration at 50 uM in presence of succinate relative to control; assay type: functional; parameters: scale not given: the % may be the effect or the level left; summary of the method: as §1
Rattus norvegicus [33] = species: Rattus norvegicus; assay: Inhibition of NADH-cytochrome c reductase in Wistar Albino rat liver mitochondria at 200 uM relative to control; parameters: scale not given: the % may be the effect or the level left
Rattus norvegicus [34] = species: Rattus norvegicus; assay: Inhibition of cytochrome c oxidase in Wistar Albino rat liver mitochondria at 100 uM relative to control; parameters: scale not given: the % may be the effect or the level left
Rattus norvegicus [35] = species: Rattus norvegicus; assay: Inhibition of succinate oxidase in Wistar Albino rat liver mitochondria at 25 uM relative to control; parameters: scale not given: the % may be the effect or the level left
Rattus norvegicus [36] = species: Rattus norvegicus; assay: Inhibition of ATPase in Wistar Albino rat livers intact mitochondria at 50 uM in presence of FCCP relative to control; parameters: scale not given: the % may be the effect or the level left
Rattus norvegicus [37] = species: Rattus norvegicus; assay: Inhibition of NADH dehydrogenase in Wistar Albino rat liver mitochondria at 100 uM relative to control; parameters: scale not given: the % may be the effect or the level left
Rattus norvegicus [38] = species: Rattus norvegicus; assay: Effect on oxygen consumption rate in Wistar Albino rat liver mitochondria assessed as inhibition in state 4 respiration at 75 uM in presence of succinate relative to control; assay type: functional; parameters: scale not given: the % may be the effect or the level left; summary of the method: as §1
Rattus norvegicus [39] = species: Rattus norvegicus; assay: Inhibition of NADH-cytochrome c reductase in Wistar Albino rat liver mitochondria at 100 uM relative to control; parameters: scale not given: the % may be the effect or the level left
Rattus norvegicus [40] = species: Rattus norvegicus; assay: Effect on respiratory control coefficient in Wistar Albino rat liver mitochondria at 75 uM in presence of succinate relative to control; assay type: functional; summary of the method: as §1
Rattus norvegicus [41] = species: Rattus norvegicus; assay: Inhibition of cytochrome c oxidase in Wistar Albino rat liver mitochondria at 50 uM relative to control; parameters: scale not given: the % may be the effect or the level left

COc1c(O)cc2oc(-c3ccc(O)c(O)c3)cc(=O)c2c1O
Activity (Rattus norvegicus [1]): 51.2%
Activity (Rattus norvegicus [2]): 132%
Activity (Rattus norvegicus [3]): 54%
Activity (Rattus norvegicus [4]): 81.6%
Activity (Liver): inactive
Activity (Rattus norvegicus [5]): 94%
Activity (Rattus norvegicus [6]): 66%
Activity (Rattus norvegicus [7]): 86%
Activity (Rattus norvegicus [8]): 85.8%
Activity (Rattus norvegicus [9]): 97%
Activity (Rattus norvegicus [10]): 100%
Activity (Rattus norvegicus [11]): 46%
Activity (Rattus norvegicus [12]): 94%
Activity (Rattus norvegicus [13]): 98%
Activity (Rattus norvegicus [14]): 45%
Activity (Rattus norvegicus [15]): 103%
Activity (Rattus norvegicus [16]): 78%
Activity (Rattus norvegicus [17]): 83%
Activity (Rattus norvegicus [18]): 84.9%
Activity (Rattus norvegicus [19]): 99%
Activity (Rattus norvegicus [20]): 45.4%
Activity (Rattus norvegicus [21]): 51%
Activity (Rattus norvegicus [22]): 102%
Activity (Rattus norvegicus [23]): 109%
Activity (Rattus norvegicus [24]): 102%
Activity (Rattus norvegicus [25]): 55.1%
Activity (Rattus norvegicus [26]): 54.9%
Activity (Rattus norvegicus [27]): 105%
Activity (Rattus norvegicus [28]): 36.8%
Activity (Rattus norvegicus [29]): 83%
Activity (Rattus norvegicus [30]): 19.8%
Activity (Rattus norvegicus [31]): 24.9%
Activity (Rattus norvegicus [32]): 109%
Activity (Rattus norvegicus [33]): 19%
Activity (Rattus norvegicus [34]): 96%
Activity (Rattus norvegicus [35]): 87%
Activity (Rattus norvegicus [36]): 90%
Activity (Rattus norvegicus [37]): 50%
Activity (Rattus norvegicus [38]): 121%
Activity (Rattus norvegicus [39]): 40%
Activity (Rattus norvegicus [40]): 52.9%
Activity (Rattus norvegicus [41]): 104%
